# Reference: ChEMBL document CHEMBL1125245, “Quinolone antibacterials: preparation and activity of bridged bicyclic analogues of the C7-piperazine” (J Med Chem, 1991)
# System: not listed separately
# Test: Compound evaluated in vitro against five gram-negative bacterial strains and geometric means of the minimum inhibitory concentrations (MIC) reported.
# Assay type: functional
# Set-up: unit not given here
# Settings: not given
# How it was run: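 Geometric mean MIC across five Gram-negative strains (E. coli H560, E. coli Vogel, Enterobacter cloacae MA 2646, Klebsiella pneumoniae MGH-2, Proteus rettgeri M1771). Mean taken as antilog of the averaged log MIC values.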
row,Compound,MIC
1,Cl.O=C(O)c1cn(C2CC2)c2nc(N3CC4CCCC3CN4)c(F)cc2c1=O (stereo not drawn),0.08
2,Cl.O=C(O)c1cn(C2CC2)c2nc(N3C[C@@H]4CC3CN4)c(F)cc2c1=O,0.03
3,N[C@H]1C[C@H]2CC[C@@H](C1)N2c1cc2c(cc1F)c(=O)c(C(=O)O)cn2C1CC1,0.15
4,CN1CC2C[C@@H]1CN2c1c(F)cc2c(=O)c(C(=O)O)cn(C3CC3)c2c1F.Cl,0.09
5,Nc1c(F)c(N2CC3CCC2CN3)c(F)c2c1c(=O)c(C(=O)O)cn2C1CC1 (stereo not drawn),0.06
6,CN1CC2C[C@@H]1CN2c1nc2c(cc1F)c(=O)c(C(=O)O)cn2C1CC1.Cl,0.08
7,NC1CCN(c2nc3c(cc2F)c(=O)c(C(=O)O)cn3C2CC2)CC1,0.11
8,NC1CCN(c2cc3c(cc2F)c(=O)c(C(=O)O)cn3C2CC2)CC1,0.17
9,O=C(O)c1cn(C2CC2)c2c(F)c(N3CCNCC3)c(F)cc2c1=O,0.04
10,O=C(O)c1cn(C2CC2)c2cc(N3C[C@H]4CC3CN4)c(F)cc2c1=O,0.1

# System: Escherichia coli
# Test: In vivo protection against gram-negative Escherichia coli vogel in mouse after oral administration.
# Settings: read-out: PD50
row,Compound,ED50
1,Cl.O=C(O)c1cn(C2CC2)c2nc(N3CC4CCCC3CN4)c(F)cc2c1=O (stereo not drawn),2.3 mg/kg
2,Cl.O=C(O)c1cn(C2CC2)c2nc(N3C[C@@H]4CC3CN4)c(F)cc2c1=O,2.2 mg/kg
3,N[C@H]1C[C@H]2CC[C@@H](C1)N2c1cc2c(cc1F)c(=O)c(C(=O)O)cn2C1CC1,9.5 mg/kg
4,CN1CC2C[C@@H]1CN2c1c(F)cc2c(=O)c(C(=O)O)cn(C3CC3)c2c1F.Cl,0.9 mg/kg
5,Nc1c(F)c(N2CC3CCC2CN3)c(F)c2c1c(=O)c(C(=O)O)cn2C1CC1 (stereo not drawn),3.6 mg/kg
6,CN1CC2C[C@@H]1CN2c1nc2c(cc1F)c(=O)c(C(=O)O)cn2C1CC1.Cl,0.5 mg/kg
7,NC1CCN(c2nc3c(cc2F)c(=O)c(C(=O)O)cn3C2CC2)CC1,4.6 mg/kg
8,NC1CCN(c2cc3c(cc2F)c(=O)c(C(=O)O)cn3C2CC2)CC1,15 mg/kg
9,O=C(O)c1cn(C2CC2)c2c(F)c(N3CCNCC3)c(F)cc2c1=O,0.5 mg/kg
10,O=C(O)c1cn(C2CC2)c2cc(N3C[C@H]4CC3CN4)c(F)cc2c1=O,5.5 mg/kg

# Target: DNA gyrase (Escherichia coli, UniProt P0AES4+P0AES6)
# Test: Compound evaluated in vitro for the ability to inhibit gyrase.
# Assay type: protein-complex assay
# Settings: read-out: I50 (converted)
# How it was run: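 DNA gyrase isolated from Escherichia coli H560 cells; inhibition given as I50.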
row,Compound,IC50
1,Cl.O=C(O)c1cn(C2CC2)c2nc(N3CC4CCCC3CN4)c(F)cc2c1=O (stereo not drawn),7.34 µM
2,N[C@H]1C[C@H]2CC[C@@H](C1)N2c1cc2c(cc1F)c(=O)c(C(=O)O)cn2C1CC1,8.08 µM
3,CN1CC2C[C@@H]1CN2c1c(F)cc2c(=O)c(C(=O)O)cn(C3CC3)c2c1F.Cl,7.28 µM
4,Nc1c(F)c(N2CC3CCC2CN3)c(F)c2c1c(=O)c(C(=O)O)cn2C1CC1 (stereo not drawn),14.1 µM
5,CN1CC2C[C@@H]1CN2c1nc2c(cc1F)c(=O)c(C(=O)O)cn2C1CC1.Cl,9.62 µM
6,NC1CCN(c2nc3c(cc2F)c(=O)c(C(=O)O)cn3C2CC2)CC1,8.66 µM
7,NC1CCN(c2cc3c(cc2F)c(=O)c(C(=O)O)cn3C2CC2)CC1,2.32 µM
8,O=C(O)c1cn(C2CC2)c2cc(N3C[C@H]4CC3CN4)c(F)cc2c1=O,8.15 µM

# System: Streptococcus pneumoniae
# Test: In vivo protection against gram-positive Streptococcus pneumonia (SV-1) in mouse after oral administration.
# Assay type: functional
# Settings: read-out: PD50
row,Compound,ED50
1,Cl.O=C(O)c1cn(C2CC2)c2nc(N3CC4CCCC3CN4)c(F)cc2c1=O (stereo not drawn),25 mg/kg
2,CN1CC2C[C@@H]1CN2c1c(F)cc2c(=O)c(C(=O)O)cn(C3CC3)c2c1F.Cl,13 mg/kg
3,CN1CC2C[C@@H]1CN2c1nc2c(cc1F)c(=O)c(C(=O)O)cn2C1CC1.Cl,23 mg/kg
4,O=C(O)c1cn(C2CC2)c2c(F)c(N3CCNCC3)c(F)cc2c1=O,59 mg/kg
5,O=C(O)c1cn(C2CC2)c2cc(N3C[C@H]4CC3CN4)c(F)cc2c1=O,> 100 mg/kg

# System: Streptococcus pneumoniae
# Test: In vivo protection against gram-positive Streptococcus pneumonia (SV-1) in mouse after subcutaneous administration
# Assay type: functional
# Settings: sc, read-out: PD50
row,Compound,ED50
1,Cl.O=C(O)c1cn(C2CC2)c2nc(N3CC4CCCC3CN4)c(F)cc2c1=O (stereo not drawn),18 mg/kg
2,CN1CC2C[C@@H]1CN2c1c(F)cc2c(=O)c(C(=O)O)cn(C3CC3)c2c1F.Cl,14 mg/kg
3,CN1CC2C[C@@H]1CN2c1nc2c(cc1F)c(=O)c(C(=O)O)cn2C1CC1.Cl,25 mg/kg
4,O=C(O)c1cn(C2CC2)c2c(F)c(N3CCNCC3)c(F)cc2c1=O,29 mg/kg
5,O=C(O)c1cn(C2CC2)c2cc(N3C[C@H]4CC3CN4)c(F)cc2c1=O,51 mg/kg

# System: not listed separately
# Test: Compound evaluated in vitro against five gram-positive bacterial strains and geometric means of the minimum inhibitory concentrations (MIC) reported.
# Assay type: functional
# Set-up: unit not given here
# Settings: not given
# How it was run: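 Geometric mean MIC across five Gram-positive strains, taken as antilog of the averaged log MIC values.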
row,Compound,MIC
1,Cl.O=C(O)c1cn(C2CC2)c2nc(N3CC4CCCC3CN4)c(F)cc2c1=O (stereo not drawn),0.09
2,Cl.O=C(O)c1cn(C2CC2)c2nc(N3C[C@@H]4CC3CN4)c(F)cc2c1=O,0.26
3,N[C@H]1C[C@H]2CC[C@@H](C1)N2c1cc2c(cc1F)c(=O)c(C(=O)O)cn2C1CC1,0.23
4,CN1CC2C[C@@H]1CN2c1c(F)cc2c(=O)c(C(=O)O)cn(C3CC3)c2c1F.Cl,0.17
5,Nc1c(F)c(N2CC3CCC2CN3)c(F)c2c1c(=O)c(C(=O)O)cn2C1CC1 (stereo not drawn),0.06
6,CN1CC2C[C@@H]1CN2c1nc2c(cc1F)c(=O)c(C(=O)O)cn2C1CC1.Cl,0.35
7,NC1CCN(c2nc3c(cc2F)c(=O)c(C(=O)O)cn3C2CC2)CC1,0.23
8,NC1CCN(c2cc3c(cc2F)c(=O)c(C(=O)O)cn3C2CC2)CC1,0.17
9,O=C(O)c1cn(C2CC2)c2c(F)c(N3CCNCC3)c(F)cc2c1=O,0.4
10,O=C(O)c1cn(C2CC2)c2cc(N3C[C@H]4CC3CN4)c(F)cc2c1=O,0.79

# System: Escherichia coli
# Test: In vivo protection against gram-negative Escherichia coli vogel in mouse after subcutaneous administration
# Settings: sc, read-out: PD50
row,Compound,ED50
1,Cl.O=C(O)c1cn(C2CC2)c2nc(N3CC4CCCC3CN4)c(F)cc2c1=O (stereo not drawn),0.8 mg/kg
2,Cl.O=C(O)c1cn(C2CC2)c2nc(N3C[C@@H]4CC3CN4)c(F)cc2c1=O,1.6 mg/kg
3,N[C@H]1C[C@H]2CC[C@@H](C1)N2c1cc2c(cc1F)c(=O)c(C(=O)O)cn2C1CC1,2 mg/kg
4,CN1CC2C[C@@H]1CN2c1c(F)cc2c(=O)c(C(=O)O)cn(C3CC3)c2c1F.Cl,0.5 mg/kg
5,Nc1c(F)c(N2CC3CCC2CN3)c(F)c2c1c(=O)c(C(=O)O)cn2C1CC1 (stereo not drawn),0.7 mg/kg
6,CN1CC2C[C@@H]1CN2c1nc2c(cc1F)c(=O)c(C(=O)O)cn2C1CC1.Cl,0.3 mg/kg
7,NC1CCN(c2nc3c(cc2F)c(=O)c(C(=O)O)cn3C2CC2)CC1,0.8 mg/kg
8,NC1CCN(c2cc3c(cc2F)c(=O)c(C(=O)O)cn3C2CC2)CC1,1.4 mg/kg
9,O=C(O)c1cn(C2CC2)c2c(F)c(N3CCNCC3)c(F)cc2c1=O,0.3 mg/kg
10,O=C(O)c1cn(C2CC2)c2cc(N3C[C@H]4CC3CN4)c(F)cc2c1=O,0.6 mg/kg
